Measured values published in article PMC5621377 (Clinical cancer research : an official journal of the …, 2016).
Read-outs that look alike come from different tables or passages of the source.

Tests used:
[1] = Pharmacokinetics, plasma LC-MS/MS, non-compartmental analysis; type: in vivo, human; conditions: AUC0–24 on Days 1 and 18/21 of Cycle 1, 600 mg/day dose
How it was run: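 Oral daily dosing at 50–1,200 mg/day. On Cycle 1 Days 1 and 18/21, blood was drawn pre-dose and at 0.5, 1, 2, 4, 6, 8 and 24 h, with further trough days. Parent drug and a metabolite in plasma were measured by validated LC-MS/MS (LLOQ 1.0 ng/mL). Non-compartmental analysis was used. Dose proportionality was fitted as ln(Cmax or AUC0–24) = α + β ln(dose). T1/2,acc came from the accumulation ratio; steady state was judged from troughs.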

[2] = test system: hormone receptor-positive breast cancer; conditions: cited from earlier work

SMILES	metabolite exposure relative to parent drug [1]	median progression-free survival ([2]; in combination with fulvestrant)	median progression-free survival ([2]; in combination with letrozole)
CNC(=O)c1cc2cnc(Nc3ccc(N4CCNCC4)cn3)nc2n1C1CCCC1 [LEQ803]	approximately 10%	–	–
CC(=O)c1c(C)c2cnc(Nc3ccc(N4CCNCC4)cn3)nc2n(C2CCCC2)c1=O [palbociclib]	–	improved median progression-free survival	improved median progression-free survival
